An excerpt weighted towards active compounds, which were near 2.3% of everything screened.
TRPC4 agonist: activators of mouse TRPC4 channel. Q9QUQ5. HEK293 TRPC4beta/mu-opioid, Fluo4 calcium fluorescence; hits give high values. B-score at 10 µM. 310,000 tested, 0.49% active. AID 2237;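 active = B-score above 5 SD of library B-scores, and initial fluorescence ratio not above library mean plus 5 SD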;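 note: positive B-score marks a calcium rise read as TRPC4 activation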
Target sequence (Q9QUQ5 whole entry, looked up): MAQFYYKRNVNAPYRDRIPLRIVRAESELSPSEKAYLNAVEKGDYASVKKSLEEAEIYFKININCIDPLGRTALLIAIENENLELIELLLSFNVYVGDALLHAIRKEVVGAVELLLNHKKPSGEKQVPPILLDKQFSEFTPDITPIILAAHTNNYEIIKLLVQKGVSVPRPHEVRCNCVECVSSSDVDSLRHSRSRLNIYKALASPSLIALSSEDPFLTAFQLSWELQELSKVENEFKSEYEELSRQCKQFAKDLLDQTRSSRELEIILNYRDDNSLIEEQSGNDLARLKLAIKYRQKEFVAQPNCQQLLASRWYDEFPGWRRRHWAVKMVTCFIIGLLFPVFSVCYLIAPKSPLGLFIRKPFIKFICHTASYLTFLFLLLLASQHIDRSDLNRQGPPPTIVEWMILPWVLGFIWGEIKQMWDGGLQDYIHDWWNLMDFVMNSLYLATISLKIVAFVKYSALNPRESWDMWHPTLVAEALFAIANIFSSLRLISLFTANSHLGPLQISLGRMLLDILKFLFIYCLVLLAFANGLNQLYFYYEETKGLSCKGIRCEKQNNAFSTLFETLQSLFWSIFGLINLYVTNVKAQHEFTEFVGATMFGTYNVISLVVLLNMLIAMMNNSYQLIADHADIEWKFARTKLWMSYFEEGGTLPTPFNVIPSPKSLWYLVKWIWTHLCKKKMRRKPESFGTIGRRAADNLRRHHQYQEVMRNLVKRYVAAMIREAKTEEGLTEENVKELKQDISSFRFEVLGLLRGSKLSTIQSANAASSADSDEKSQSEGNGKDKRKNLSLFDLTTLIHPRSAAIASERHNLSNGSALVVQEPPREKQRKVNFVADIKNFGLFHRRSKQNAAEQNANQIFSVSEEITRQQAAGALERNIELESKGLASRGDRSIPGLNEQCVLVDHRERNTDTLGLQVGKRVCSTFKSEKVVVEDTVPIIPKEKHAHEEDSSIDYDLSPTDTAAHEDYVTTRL
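system = HEK293 cells stably co-expressing mouse TRPC4beta and mu-opioid receptor | schedule = Fluo4 dye loading 45 min at room temperature, 110 s recording | measure = B-scored integrated calcium fluorescence ratio | signal = Fluo4 calcium-sensitive dye fluorescence, kinetic, 1 Hz baseline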
TRPC6 activator: mouse TRPC6 channel activation | B-score at 10 µM | 310,000 tested, 0.13% active | HEK293-TRPC6 membrane potential dye fluorescence; hits give high values | Q61143 | AID 2550;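 active = B-score of the integrated fluorescence ratio above library mean plus 3 SD, and starting fluorescence ratio within library mean plus 5 SD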;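 note: higher score means more depolarization so channel activation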
TRPC4 block: blocks the mouse TRPC4 cation channel; HEK293 TRPC4beta/mu-opioid, DAMGO-evoked Fluo4 calcium flux; hits give low values; B-score at 10 µM; 300,000 tested, 0.39% active; AID 2247;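 active = B-score over 3 SD under the library average, no early fluorescence shift, positive overall ratio signal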
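System: stable TRPC4beta/mu-opioid receptor HEK293 cells; Dosing: single-point compound dosing; Measured by: Fluo4 Ca2+ flux fluorescence; Read-out basis: per-well B score of integrated baseline-normalized Fluo4 ratio.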
TRPC4 potent: allosterically enhances the mouse TRPC4 cation channel | Q9QUQ5 | HEK293 TRPC4beta/mu-opioid, DAMGO EC20, Fluo-4 Ca2+ flux; hits give high values | B-score at 10 µM | 310,000 tested, 0.42% active | AID 2227;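 active = B-score of calcium response area above 5 SD of library B-scores, with initial fluorescence ratio within 5 SD of library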
TRPC6 inhibitor: mouse TRPC6 channel inhibition | Q61143 | HEK293-TRPC6, membrane potential dye, ACh-evoked depolarization; hits give low values | B-score at 10 µM | 310,000 tested, 1.1% active | AID 2553;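 active = B-score under library mean minus 3 SD, initial fluorescence not abnormally high, positive integrated signal ratio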;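 note: B-score derived from integrated fluorescence ratio over the kinetic read; more negative B-score means stronger inhibition of depolarization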
TRPC4 sel inh 2: second check of whether TRPC6 inhibitors also affect mouse TRPC4; shares compounds with TRPC6 inhibitor; HEK293 TRPC4/MOR, membrane potential dye fluorescence; channel activated by saturating DAMGO dose; inhibition, % at 10 µM; 920 tested, 42% active;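 active = compounds whose fluorescence signal differed from control wells by over 3 SD, either direction, in both duplicate plates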
TRPC4 spec: selectivity of TRPC6 inhibitors: effect on mouse TRPC4. activity change, negative = inhibition, % at 10 µM. shares compounds with TRPC6 inhibitor. AID 2777. HEK293 TRPC4/mu-opioid, membrane potential fluorescence. 920 tested, 61% active;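 active = rise or fall in signal beyond 3 SD of buffer-only wells in both replicate plates, either sign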;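 note: integrated kinetic ratio of fluorescence range over baseline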
HEK293 MPD ctr 2-1: parental HEK293 nonspecific activity of TRPC6 inhibitors, second screen. shares compounds with TRPC6 inhibitor. parental HEK293 membrane potential dye fluorescence; maximal acetylcholine challenge after compound addition. signal change vs control, % at 10 µM. 920 tested, 31% active;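 active = membrane potential signal moving either way by over 3 SD of the maximum-effect control, in both duplicate plates, meaning non-specific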
HEK293 MPD ctr-1: counter-screen for TRPC6 inhibitors: effect in parental HEK293 cells; parental HEK293 membrane potential dye fluorescence; membrane potential signal change, % at 10 µM; shares compounds with TRPC6 inhibitor; 920 tested, 60% active;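 active = membrane potential signal shifting up or down by more than 3 SD of buffer-only wells, on both duplicate plates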
HEK293 MPD ctr-2: checks TRPC6 modulator effects in parental HEK293 cells. shares compounds with TRPC6 inhibitor. membrane potential dye fluorescence. membrane potential signal change, % at 10 µM. 2,400 tested, 51% active;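 active = membrane potential signal moves up or down beyond 5 SD from buffer-only wells, on both duplicate plates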
HEK293 MPD ctr 2-2: parental HEK293 nonspecific activity of TRPC6 modulators, second screen | shares compounds with TRPC6 inhibitor | membrane potential dye fluorescence; after compound, maximal acetylcholine stimulation | inhibition, % at 10 µM | 2,400 tested, 14% active | AID 488926;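 active = membrane potential signal drops by more than 5 SD from the mean control signal, in both duplicate plates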
TRPC4/MOR mod: selectivity of TRPC6 modulators against mouse TRPC4. shares compounds with TRPC6 inhibitor. HEK293 TRPC4/mu-opioid, membrane potential fluorescence. 2,400 tested, 69% active. AID 488927. percent change from control (negative = decrease, positive = increase), % at 10 µM;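 active = membrane potential signal moved up or down beyond 5 SD of buffer control wells, in both duplicate plates, actives on both sides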
TRPC4/MOR inh 2: second selectivity test of TRPC6 modulators against mouse TRPC4; HEK293 TRPC4/mu-opioid, membrane potential dye fluorescence; stimulated with maximal-effect DAMGO; 2,400 tested, 55% active; AID 488928; inhibition, % at 10 µM; shares compounds with TRPC6 inhibitor;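 active = drop in membrane potential signal beyond 5 SD of the control wells in both duplicate plates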;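 note: TRPC4 counter screen for TRPC6 hits run under conditions tuned for TRPC6 not TRPC4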
TRPC6 inh conf: mouse TRPC6 inhibitor confirmation | shares compounds with TRPC6 inhibitor | AID 488960 | HEK293-TRPC6, membrane potential dye, ACh-evoked depolarization | 3,300 tested, 43% active | inhibition, % at 10 µM;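 active = fluorescence ratio falls more than 5 SD below the full-stimulation control mean, in both duplicate runs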;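 note: integrated fluorescence ratio of peak minus minimum over baseline after agonist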
TRPC6 act conf: confirmation of mouse TRPC6 activators; shares compounds with TRPC6 inhibitor; HEK293-TRPC6 membrane potential dye fluorescence, FDSS; activation, % at 10 µM; 2,800 tested, 11% active; AID 488961;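 active = ratio signal rise beyond 5 SD above unstimulated control wells' mean, seen in both duplicate runs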
Large screens that a line does not name were inactive (follow-up assays come after a bar, where shown).

CCOc1ccccc1Nc1ncnc2ccc(Br)cc12	none
Cc1cc(C)n(-c2nc(NCc3cccnc3)c3c4c(sc3n2)COC(C)(C)C4)n1	TRPC6 inhibitor -7.4 | TRPC4 sel inh 2 inactive | TRPC4 spec inactive | HEK293 MPD ctr 2-1 inactive | HEK293 MPD ctr-1 inactive | TRPC6 inh conf inactive | TRPC6 act conf inactive
COc1cc(OC)c(N(C)S(=O)(=O)c2cccc(C(=O)Nc3nnc(C4CC4)s3)c2)cc1Cl	none
CCOC(=O)c1sc2nc3c(SCC(=O)O)cc(C(=O)c4cc(F)ccc4O)cn3c(=O)c2c1C	none
COc1ccc(C(C)=O)cc1CSc1nnc2c(Cl)cc(Cl)cn12	TRPC6 inhibitor -6.95 | HEK293 MPD ctr-2 -342.0% | HEK293 MPD ctr 2-2 65.0% | TRPC4/MOR mod -68.5% | TRPC4/MOR inh 2 71.5% | TRPC6 inh conf 64.5% | TRPC6 act conf inactive
CC1CCN(C(=O)c2cccc(S(=O)(=O)N3CCCCC3)c2)CC1	TRPC6 activator 13.4, TRPC6 inhibitor -8.29 | HEK293 MPD ctr-2 107.5% | HEK293 MPD ctr 2-2 inactive | TRPC4/MOR mod 20.5% | TRPC4/MOR inh 2 inactive | TRPC6 inh conf 73.0% | TRPC6 act conf 106.0%
CCOC(=O)C1(CCOc2ccccc2)CCN(Cc2ccccc2O)CC1	none
Cc1c(C(=O)OC(C)CCN(C)C)oc2ccccc12 (stereo not drawn)	TRPC6 inhibitor -9.7 | TRPC4 sel inh 2 inactive | TRPC4 spec 7.3% | HEK293 MPD ctr 2-1 inactive | HEK293 MPD ctr-1 11% | TRPC6 inh conf inactive
Cc1nn(C(=O)N2CCOCC2)c(C)c1C	TRPC6 inhibitor -5.5 | HEK293 MPD ctr-2 inactive | HEK293 MPD ctr 2-2 inactive | TRPC4/MOR mod inactive | TRPC4/MOR inh 2 inactive | TRPC6 inh conf inactive | TRPC6 act conf inactive
O=C(c1ccc2c(=O)n3c(nc2c1)CCCCC3)N1CCc2ccccc21	none
Cc1ccc(Nc2nc(-c3sc(N)nc3C)cs2)cc1	TRPC6 inhibitor -7.7 | TRPC4 sel inh 2 inactive | TRPC4 spec -11% | HEK293 MPD ctr 2-1 inactive | HEK293 MPD ctr-1 -237% | TRPC6 inh conf inactive | TRPC6 act conf inactive
Cc1ccc(S(=O)(=O)N(Cc2cccc(Cl)c2)C(=O)N2CCN(C)CC2)cc1	none
CN1CCN(CCCn2cnc3c(=O)oc4ccccc4c32)CC1	TRPC6 inhibitor -5.1 | HEK293 MPD ctr-2 -269% | HEK293 MPD ctr 2-2 inactive | TRPC4/MOR mod -48% | TRPC4/MOR inh 2 inactive | TRPC6 inh conf inactive | TRPC6 act conf inactive
COc1ccc2occ(C(=O)c3coc4ccc(O)c(CN(C)C)c34)c2c1	TRPC6 inhibitor -13 | HEK293 MPD ctr-2 -146% | HEK293 MPD ctr 2-2 inactive | TRPC4/MOR mod -34% | TRPC4/MOR inh 2 84% | TRPC6 inh conf 67% | TRPC6 act conf inactive
Cc1ccc(-c2nn3c(C)nnc3s2)cc1NC(=O)c1cccnc1	TRPC6 inhibitor -9.7 | HEK293 MPD ctr-2 -244% | HEK293 MPD ctr 2-2 inactive | TRPC4/MOR mod -43% | TRPC4/MOR inh 2 40% | TRPC6 inh conf inactive | TRPC6 act conf inactive
CCC(C)Nc1nc(-c2ccccn2)nc2ccccc12 (stereo not drawn)	TRPC6 inhibitor -5.2 | HEK293 MPD ctr-2 -274% | HEK293 MPD ctr 2-2 inactive | TRPC4/MOR mod -40% | TRPC4/MOR inh 2 53% | TRPC6 inh conf inactive | TRPC6 act conf inactive
COc1cc(/C=C2/SC(=S)N(Cc3ccccc3)C2=O)cc(Cl)c1O	TRPC4 agonist 174, TRPC6 activator 76, TRPC4 potent 37 | HEK293 MPD ctr-2 active | HEK293 MPD ctr 2-2 inactive | TRPC4/MOR mod 520% | TRPC4/MOR inh 2 inactive | TRPC6 inh conf inactive | TRPC6 act conf 555%
CN1COc2ccc3ccccc3c2C1	none
Cc1cnc(C(=O)NC(C)CCc2ccccc2)cn1 (stereo not drawn)	none
Cc1ccc(OCCOC(=O)c2sc(=S)n(C)c2C)cc1	none
O=C(c1ccco1)N1N=C(C2CCCCC2)CC1(O)C(F)(F)F (stereo not drawn)	none
Nc1cc(=O)nc(SCC(=O)N2CCN(c3ccccc3)CC2)n1-c1ccccc1	none
O=[N+]([O-])c1cccc(OCCCN2CCC(Cc3ccccc3)CC2)c1	TRPC6 inhibitor -7.11 | TRPC4 sel inh 2 15.5% | TRPC4 spec -11.7% | HEK293 MPD ctr 2-1 inactive | HEK293 MPD ctr-1 -223.5% | TRPC6 inh conf 88.4% | TRPC6 act conf inactive
COc1ccc2[nH]c(=O)c(CN(C(C)=O)C3CCCCC3)cc2c1	none
CCOC(=O)c1c[nH]c2c(C)ccc(Cl)c2c1=O	TRPC6 inhibitor -7.62 | HEK293 MPD ctr-2 -303.0% | HEK293 MPD ctr 2-2 inactive | TRPC4/MOR mod -41.5% | TRPC4/MOR inh 2 53.0% | TRPC6 inh conf 60.0% | TRPC6 act conf inactive
O=C(NC1CC(=O)N(c2ccc(Cl)cc2)C1)N1CCN(C(=O)c2ccco2)CC1 (stereo not drawn)	none
CC(=O)c1ccc(S(=O)(=O)NC2CCSc3ccccc32)cc1 (stereo not drawn)	none
CCOC(=O)c1ccc2[nH]cc(C(C)=O)c(=O)c2c1	TRPC6 inhibitor -7.47 | TRPC4 sel inh 2 inactive | TRPC4 spec -25.6% | HEK293 MPD ctr 2-1 inactive | HEK293 MPD ctr-1 -422.5% | TRPC6 inh conf inactive | TRPC6 act conf inactive
Cc1cc(NC(=O)C(C)SCC(=O)OCc2ccc([N+](=O)[O-])cc2)no1 (stereo not drawn)	none
Cc1cc(N2CCCC2)nc2ccc(NC(=S)NCCCN3CCC(C)CC3)cc12	TRPC6 inhibitor -7.2 | TRPC4 sel inh 2 76% | TRPC4 spec -14% | HEK293 MPD ctr 2-1 18% | HEK293 MPD ctr-1 -192% | TRPC6 inh conf inactive | TRPC6 act conf inactive
COc1ccc2sc(N(CCCN(C)C)C(=O)c3ccc(S(=O)(=O)N(C)Cc4ccccc4)cc3)nc2c1	none

High-throughput results from PubChem BioAssay.
